Experimental data collected from several papers.
Each line is one published result; the experiments were not run side by side.
Target: Ephrin type-B receptor 4 (EPHB4, Homo sapiens, UniProt P54760)
One construct used (P54760 16-987): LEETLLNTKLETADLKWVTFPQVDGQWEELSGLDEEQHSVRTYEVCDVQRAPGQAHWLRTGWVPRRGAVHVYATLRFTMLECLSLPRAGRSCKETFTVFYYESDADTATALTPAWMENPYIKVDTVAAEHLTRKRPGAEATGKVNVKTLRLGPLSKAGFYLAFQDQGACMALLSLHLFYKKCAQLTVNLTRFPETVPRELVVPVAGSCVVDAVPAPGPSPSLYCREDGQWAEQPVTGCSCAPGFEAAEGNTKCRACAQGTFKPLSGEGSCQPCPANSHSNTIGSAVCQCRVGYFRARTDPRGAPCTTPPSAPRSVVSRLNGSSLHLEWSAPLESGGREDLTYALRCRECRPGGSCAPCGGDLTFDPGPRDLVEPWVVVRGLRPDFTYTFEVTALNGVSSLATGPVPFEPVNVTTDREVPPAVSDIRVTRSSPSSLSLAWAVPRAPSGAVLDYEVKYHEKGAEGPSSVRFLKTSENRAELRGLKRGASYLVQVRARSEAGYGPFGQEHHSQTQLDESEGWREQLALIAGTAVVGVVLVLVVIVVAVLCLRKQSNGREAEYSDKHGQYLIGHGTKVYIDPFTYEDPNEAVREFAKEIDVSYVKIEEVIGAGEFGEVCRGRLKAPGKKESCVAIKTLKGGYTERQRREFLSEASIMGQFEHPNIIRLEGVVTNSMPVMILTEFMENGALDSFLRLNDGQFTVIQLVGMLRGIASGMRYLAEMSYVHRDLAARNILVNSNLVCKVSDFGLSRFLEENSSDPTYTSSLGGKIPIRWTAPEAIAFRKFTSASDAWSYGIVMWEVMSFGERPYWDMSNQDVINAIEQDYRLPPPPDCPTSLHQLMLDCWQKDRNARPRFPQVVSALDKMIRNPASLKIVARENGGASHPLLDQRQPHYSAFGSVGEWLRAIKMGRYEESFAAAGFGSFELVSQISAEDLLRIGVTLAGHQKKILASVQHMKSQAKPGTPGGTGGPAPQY

SMILES | assay | conditions | quantity | result
O=c1[nH]c2ccccc2n1C1CCN(Cc2ccc(-c3[nH]c4cc5ncnc5cc4nc3-c3ccccc3)cc2)CC1 | cell-free assay | 0.5 µM | remaining signal | 96.4%
C#Cc1n[nH]c2c(-c3cn([C@@H](C)c4ccccc4)c(=O)[nH]c3=O)cc(F)cc12 | enzyme activity, inhibitor | 0.1 µM | inhibition | 1.4%
Cn1cc(-c2cccc(N3CCc4c(sc5c4CC(C)(C)C5)C3=O)c2CO)cc(Nc2ccncn2)c1=O | enzyme activity, inhibitor | 1 µM | inhibition | 0%
COc1cc(Nc2ncc(F)c(Nc3ccc4c(n3)NC(=O)C(C)(C)O4)n2)cc(OC)c1OC | binding, competition with immobilised ligand | 10 µM | inhibition | 50%
Cn1cncc1[C@](O)(COc1ccc(C#N)cc1-c1ccc(OC(F)(F)F)cc1)c1ccc(C#N)cc1 | cell-free assay, competition with immobilised ligand | 1 µM | remaining binding | 98%
C#Cc1n[nH]c2c(-c3cn([C@@H](C)c4ccccn4)c(=O)[nH]c3=O)cc(F)cc12 | enzyme activity, inhibitor | 0.1 µM | inhibition | 5.5%
Cc1nn(C)cc1-c1nc2c(N3CCN(Cc4ccc(Cl)cc4)CC3)c(Cl)cnc2[nH]1 | binding, competition with immobilised ligand | 1 µM | remaining binding | 100%
Cn1cc(-c2cc(F)cc(N3CCn4c(cc5c4CCCC5)C3=O)c2CO)cc(Nc2ccc(N3CCN(C4COC4)CC3)cn2)c1=O | enzyme activity, inhibitor | 0.1 µM | inhibition | 8%
N#CC1(c2ccccn2)CCN(Cc2cc(C(=O)O)c(=O)n3ccccc23)CC1 | cell-free assay, competition with immobilised ligand | 1 µM | remaining binding | 83%
COc1ncccc1-c1cnn2ccc(N3CCN(C(=O)OC(C)C)CC3)nc12 | binding, competition with immobilised ligand | 1 µM | remaining binding | 100%
